In PMC5485308 (Molecular Metabolism, 2017):
Ends that are not written are not given here.

T1: Elastase 2A (CEL2A) (Homo sapiens, UniProt P08217)
T1 sequence (P08217 29-269): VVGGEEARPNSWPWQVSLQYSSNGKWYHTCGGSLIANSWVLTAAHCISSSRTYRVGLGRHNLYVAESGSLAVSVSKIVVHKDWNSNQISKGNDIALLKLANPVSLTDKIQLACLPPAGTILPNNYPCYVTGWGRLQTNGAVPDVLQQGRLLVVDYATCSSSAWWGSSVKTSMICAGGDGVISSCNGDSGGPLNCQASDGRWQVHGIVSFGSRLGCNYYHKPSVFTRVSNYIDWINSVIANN

T2: carboxypeptidase A1 (CBPA1) (Homo sapiens, UniProt P15085)
T2 sequence (P15085 111-419): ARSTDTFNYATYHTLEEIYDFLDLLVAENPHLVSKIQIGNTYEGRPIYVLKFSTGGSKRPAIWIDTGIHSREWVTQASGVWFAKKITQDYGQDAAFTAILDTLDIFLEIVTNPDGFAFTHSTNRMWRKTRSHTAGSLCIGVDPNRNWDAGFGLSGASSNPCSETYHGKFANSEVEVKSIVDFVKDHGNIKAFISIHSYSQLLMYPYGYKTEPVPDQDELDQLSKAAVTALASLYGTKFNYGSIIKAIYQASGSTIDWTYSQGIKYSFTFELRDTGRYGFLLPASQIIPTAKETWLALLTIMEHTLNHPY

T3: Elastase 3B (CEL3B) (Homo sapiens, UniProt P08861)
T3 sequence (P08861 29-270): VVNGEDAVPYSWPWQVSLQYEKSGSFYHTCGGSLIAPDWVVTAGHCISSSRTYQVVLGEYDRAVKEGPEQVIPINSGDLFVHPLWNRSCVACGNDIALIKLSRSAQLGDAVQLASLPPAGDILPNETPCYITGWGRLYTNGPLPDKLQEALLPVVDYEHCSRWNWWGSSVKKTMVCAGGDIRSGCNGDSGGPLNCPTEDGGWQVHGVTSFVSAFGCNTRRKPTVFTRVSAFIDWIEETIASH


Legend:
Elastase 2A (CEL2A) = target: T1, Elastase 2A (CEL2A); assay: 33-mer, 19-mer and 13-mer hydrolysis by purified human fecal elastase 2A; format: in vitro ADME; details: for extent of degradation by CEL2A: PBS pH 7.3, 37 °C, 60 min, RP-HPLC UV 215 nm
In short: (§1)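 Purified human fecal enzyme (3.4 µL of 0.8 mg/mL) was incubated with 33-, 19- or 13-mer gliadin peptide (4.7 µL of 60 µM) in PBS pH 7.3 (40 µL total) at 37 °C for 60 min (also 24 h). Reactions were stopped by boiling for 10 min, then filtered. Read-out: C18 RP-HPLC, 0.1% TFA water-to-acetonitrile gradient over 20 min, UV 215 nm. Controls: enzyme boiled 15 min; peptide alone.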

[1] = target: T2, carboxypeptidase A1 (CBPA1); format: in vitro ADME; details: for extent of degradation by CBPA1: purified CBPA1, PBS pH 7.3, 37 °C, 60 min, RP-HPLC UV 215 nm
In short: as §1

Elastase 3B (CEL3B) = target: T3, Elastase 3B (CEL3B); assay: 33-mer, 19-mer and 13-mer hydrolysis by purified human fecal elastase 3B; format: in vitro ADME
In short: as §1

CEL2A, CBPA1, and CEL3B = assay: 33-mer hydrolysis with CEL2A, CBPA1 and CEL3B added together; format: in vitro ADME, human; details: CBPA1 and CEL3B added simultaneously or sequentially, 60 min (not shown)
[2] = Peptide hydrolysis by fecal protein extracts of celiac disease; format: in vitro ADME, human; details: for extent of degradation by CD fecal samples, 24 h: fecal extracts of CD patients, 24-h incubation (not shown)
In short: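 Stools from treated celiac patients (Marsh III at diagnosis, gluten-free diet, no antibiotics for a month) were stored at −80 °C. They were homogenized in 10 mM Tris-HCl pH 7.5, and the 35–65% ammonium sulfate fraction was desalted. Extract (3.4 µL of 0.8 mg/mL) plus peptide (4.7 µL of 60 µM) in PBS pH 7.3 ran 60 min or 24 h at 37 °C. Read-out: C18 RP-HPLC, UV 215 nm.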

gluten and gliadin = assay: Glutenase and gliadinase activity of commercial proteases; format: biochemical; details: bioassay on MCG-1 gluten agar plates and gliadin zymography
[3] = 37 °C, 24-h incubation (not shown)

extent of degradation by CEL2A (Elastase 2A (CEL2A))	extent of degradation by CBPA1 [1]	extent of degradation by CD fecal samples, 24 h [2]	hydrolytic activity against gluten and gliadin (gluten and gliadin)	Molecule	further results
not completely degraded	not completely degraded	incomplete		LQLQPFPQPQLPYPQPQLPYPQPQLPYPQPQPF [33-mer]	extent of degradation by CEL2A after 24 h (Elastase 2A (CEL2A); [3]): not completely degraded; extent of degradation by CBPA1 after 24 h ([1]; purified CBPA1, 37 °C, 24-h incubation (not shown)): not completely degraded; extent of degradation by CEL3B after 24 h (Elastase 3B (CEL3B); [3]): not completely degraded; extent of degradation by CEL3B (Elastase 3B (CEL3B); PBS pH 7.3, 37 °C, 60 min, RP-HPLC UV 215 nm): not completely degraded; change of degradation when all 3 enzymes are added (CEL2A, CBPA1, and CEL3B): did not increase; degradation in CD patients relative to NCD samples (higher by) ([2]; fecal extracts of CD patients versus NCD volunteers, 37 °C, 60 min, HPLC): 37%
			showed hydrolytic activity	porcine elastase: commercial protease (3.4.21.36) from Sigma	
fully degraded	fully degraded	completely degraded		LGQQQPFPPQQPYPQPQPF [19-mer]	
fully degraded	fully degraded	completely degraded		LGQQQPFPPQQPY [13-mer]	
			showed hydrolytic activity	recombinant mouse chymotrypsin-like elastase family member 3B: commercial protease (3.4.21.70) from MyBioSource (protein, UniProt Q9CQ52 28-269, looked up) Chymotrypsin-like elastase …: VVNGEEAVPHSWPWQVSLQYEKDGSFHHTCGGSLITPDWVLTAGHCISTSRTYQVVLGEHERGVEEGQEQVIPINAGDLFVHPKWNSMCVSCGNDIALVKLSRSAQLGDAVQLACLPPAGEILPNGAPCYISGWGRLSTNGPLPDKLQQALLPVVDYEHCSRWNWWGLSVKTTMVCAGGDIQSGCNGDSGGPLNCPADNGTWQVHGVTSFVSSLGCNTLRKPTVFTRVSAFIDWIEETIANN	
			showed hydrolytic activity	recombinant bovine chymotrypsin-like elastase family member 2A: commercial protease (3.4.21.71) from MyBioSource (protein, UniProt Q29461 29-269, looked up) Chymotrypsin-like elastase …: VVGGEDARPNSWPWQVSLQYSSSGQWRHTCGGSLIEQNWVLTAAHCISSSRTYRVVVGRQSLSTVESGSLTIAVSKSVIHEKWNSNQLAQGNDIALLKLASSVPLTDKIQLGCLPAAGTILPNNYVCYVTGWGRLQSNGALPDILQQGKLLVVDYATCSNPSWWGSTVKTNMICAGGDGVTSSCNGDSGGPLNCQAANRQWQVHGIVSFGSSLGCNYYRKPSVFTRVSNYNDWISSVIENN	
			showed hydrolytic activity	recombinant rat carboxypeptidase A1: commercial protease (3.4.17.1) from MyBioSource (protein, UniProt P00731 111-419, looked up) Carboxypeptidase A1: ALSTDSFNYATYHTLDEIYEFMDLLVAEHPQLVSKIQIGNTFEGRPIHVLKFSTGGTNRPAIWIDTGIHSREWVTQASGVWFAKKITKDYGQDPTFTAVLDNMDIFLEIVTNPDGFAYTHKTNRMWRKTRSHTQGSLCVGVDPNRNWDAGFGMAGASSNPCSETYRGKFPNSEVEVKSIVDFVTSHGNIKAFISIHSYSQLLLYPYGYTSEPAPDQAELDQLAKSAVTALTSLHGTKFKYGSIIDTIYQASGSTIDWTYSQGIKYSFTFELRDTGLRGFLLPASQIIPTAEETWLALLTIMDHTVKHPY	
